# Test results as given in ChEMBL document CHEMBL1800018, “Discovery of a series of imidazo[4,5-b]pyridines with dual activity at angiotensin II type 1 receptor and peroxisome proliferator-activated receptor-γ” (J Med Chem, 2011).
# Calls of active or inactive are those of the source. No cut-off for these calls is given here.
# How the values were obtained:
# [1] = Cmax in SHR rat at 1 mg/kg, po; format: ADME, organism-based; parameters: dose 1 mg/kg, route oral; details: in vivo
# Method in brief: (§1)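 SHR received a single oral dose of 1, 3 or 10 mg/kg. Systemic exposure was determined as plasma Cmax and AUC.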
# [2] = target: T1, Type-1 angiotensin II receptor (Homo sapiens, UniProt P30556); assay: Binding affinity to human Angiotensin receptor 1
# T1 sequence (P30556 whole entry): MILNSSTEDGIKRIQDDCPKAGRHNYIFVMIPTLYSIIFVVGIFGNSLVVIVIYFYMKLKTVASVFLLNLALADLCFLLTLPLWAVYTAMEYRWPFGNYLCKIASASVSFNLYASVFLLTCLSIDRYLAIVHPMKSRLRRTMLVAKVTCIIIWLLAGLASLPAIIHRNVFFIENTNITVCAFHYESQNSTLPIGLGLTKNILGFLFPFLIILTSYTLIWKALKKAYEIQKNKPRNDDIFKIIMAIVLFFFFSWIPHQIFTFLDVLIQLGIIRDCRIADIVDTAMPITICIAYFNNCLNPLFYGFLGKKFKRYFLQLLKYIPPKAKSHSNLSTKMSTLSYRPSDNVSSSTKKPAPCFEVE
# Method in brief: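 Competition radioligand binding on human recombinant AT1 receptors, displacing [¹²⁵I]Tyr⁴-Sar¹,Ile⁸-angiotensin II.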
# [3] = AUC in rat at 1 mg/kg, iv; format: ADME, organism-based; parameters: dose 1 mg/kg, route intravenous; details: plasma
# [4] = AUC in SHR rat at 3 mg/kg, po; format: ADME, organism-based; parameters: dose 3 mg/kg, route oral; details: plasma; method in brief: as §1
# Rattus norvegicus [5] = assay: Antihypertensive activity in SHR rat assessed as decrease in arterial blood pressure at 0.3 to 10 mg/kg, po administered as single dose measured after 20 hrs; format: functional, organism-based; details: Artery
# Method in brief: (§2)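 SHR carried aortic radiotelemetry transmitters implanted under Telazol anesthesia and recovered for at least 1 week. Rats were randomized by 2 h baseline mean BP. Each received vehicle by oral gavage on Day 0 and a single drug dose (0.3–10 mg/kg) on Day 1, with BP followed 20 h each day. The change was taken as Day 1 minus Day 0, n = 8/group.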
# Rattus norvegicus [6] = assay: Antidiabetic activity in ZDF rat assessed as body weight gain at 1 mg/kg, po QD for 40 days (reference value: 133+/-9 g); format: functional
# Method in brief: (§3)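 Male ZDF rats, starting at about 6 weeks old, were dosed orally once daily for 40 days in 1.5% CMC/0.2% Tween 20 suspension, n = 8/group. Body weight was followed over the study. Gain was calculated per animal from day 0 to day 40 and compared with vehicle and pioglitazone (3 mg/kg) groups. Data are mean ± SEM.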
# [7] = Cmax in SHR rat at 3 mg/kg, po; format: ADME, organism-based; parameters: dose 3 mg/kg, route oral; details: in vivo; method in brief: as §1
# Rattus norvegicus [8] = assay: Antidiabetic activity in ZDF rat assessed as body weight gain at 100 mg/kg, po QD for 40 days relative to pioglitazone; format: functional; method in brief: as §3
# Rattus norvegicus [9] = assay: Antidiabetic activity in ZDF rat assessed as body weight gain at 3 mg/kg, po QD for 40 days (reference value: 133+/-9 g); format: functional; method in brief: as §3
# Rattus norvegicus [10] = assay: Antidiabetic activity in ZDF rat assessed as blood glucose level at 0.1 mg/kg, po QD for 40 days (reference value: 771+/-60 mg/dL); format: functional
# [11] = Oral bioavailability in rat at 5 mg/kg; format: ADME, organism-based; details: in vivo
# Rattus norvegicus [12] = species on record: Rattus norvegicus; assay: Steady state free plasma concentration in SHR rat; format: ADME, organism-based; details: in vivo, in the assay text read “ZDF rat” for “SHR rat”
# [13] = AUC in ZDF rat at 10 mg/kg, po; format: ADME, organism-based; parameters: dose 10 mg/kg, route oral; details: plasma
# Method in brief: (§4)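 Male ZDF rats; satellite animals outside the efficacy groups were given oral doses of 3, 10 or 100 mg/kg. Plasma Cmax and AUC were calculated from these animals.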
# Rattus norvegicus [14] = assay: Antidiabetic activity in ZDF rat assessed as blood glucose level at 10 mg/kg, po QD for 40 days (reference value: 771+/-60 mg/dL); format: functional
# Rattus norvegicus [15] = assay: Antihypertensive activity in po dosed SHR rat assessed as decrease in arterial blood pressure administered as single dose; format: functional, organism-based; details: Artery; method in brief: as §2
# Rattus norvegicus [16] = assay: Antidiabetic activity in ZDF rat assessed as adiponectin level at 100 mg/kg, po QD for 40 days (reference value: 11.9+/-1.5 ug/ml); format: functional
# [17] = Cmax in SHR rat at 10 mg/kg, po; format: ADME, organism-based; parameters: dose 10 mg/kg, route oral; details: in vivo; method in brief: as §1
# Rattus norvegicus [18] = assay: Antidiabetic activity in ZDF rat assessed as adiponectin level at 30 mg/kg, po QD for 40 days (reference value: 11.9+/-1.5 ug/ml); format: functional
# [19] = Volume of distribution at steady state in rat at 1 mg/kg, iv; format: ADME, organism-based; parameters: dose 1 mg/kg, route intravenous; details: in vivo, read-out: Vdss
# [20] = AUC in ZDF rat at 3 mg/kg, po; format: ADME, organism-based; parameters: dose 3 mg/kg, route oral; details: plasma; method in brief: as §4
# Rattus norvegicus [21] = assay: Antidiabetic activity in ZDF rat assessed as triglyceride level at 100 mg/kg, po QD for 40 days (reference value: 618+/-52 mg/dL); format: functional
# [22] = target: T2, Peroxisome proliferator-activated receptor delta (Homo sapiens) (UniProt Q03181); assay: Transactivation of human PPARbeta
# T2 sequence (whole entry): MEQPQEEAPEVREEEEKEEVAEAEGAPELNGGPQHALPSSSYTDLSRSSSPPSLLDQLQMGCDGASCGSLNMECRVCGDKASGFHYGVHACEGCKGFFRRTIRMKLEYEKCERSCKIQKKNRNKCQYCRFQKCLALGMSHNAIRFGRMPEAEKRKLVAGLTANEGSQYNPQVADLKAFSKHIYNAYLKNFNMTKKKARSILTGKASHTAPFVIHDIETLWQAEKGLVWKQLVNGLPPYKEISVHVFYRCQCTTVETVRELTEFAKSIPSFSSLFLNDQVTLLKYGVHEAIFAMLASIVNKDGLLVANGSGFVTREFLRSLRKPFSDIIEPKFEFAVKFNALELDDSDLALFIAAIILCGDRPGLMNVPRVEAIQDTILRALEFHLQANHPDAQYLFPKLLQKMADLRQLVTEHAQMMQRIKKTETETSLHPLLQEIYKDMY
# [23] = Half life in rat at 1 mg/kg, iv; format: ADME, organism-based; parameters: dose 1 mg/kg, route intravenous; details: in vivo
# Rattus norvegicus [24] = assay: Antidiabetic activity in ZDF rat assessed as triglyceride level at 1 mg/kg, po QD for 40 days (reference value: 618+/-52 mg/dL); format: functional
# Rattus norvegicus [25] = assay: Antidiabetic activity in ZDF rat assessed as adiponectin level at 10 mg/kg, po QD for 40 days (reference value: 11.9+/-1.5 ug/ml); format: functional
# Rattus norvegicus [26] = assay: Antidiabetic activity in ZDF rat assessed as adiponectin level at 1 mg/kg, po QD for 40 days (reference value: 11.9+/-1.5 ug/ml); format: functional
# [27] = Cmax in ZDF rat at 3 mg/kg, po; format: ADME, organism-based; parameters: dose 3 mg/kg, route oral; details: in vivo; method in brief: as §4
# Rattus norvegicus [28] = assay: Antidiabetic activity in ZDF rat assessed as blood glucose level at 30 mg/kg, po QD for 40 days (reference value: 771+/-60 mg/dL); format: functional
# Rattus norvegicus [29] = assay: Antidiabetic activity in ZDF rat assessed as triglyceride level at 0.1 mg/kg, po QD for 40 days (reference value: 618+/-52 mg/dL); format: functional
# Rattus norvegicus [30] = assay: Antidiabetic activity in ZDF rat assessed as body weight gain at 0.1 mg/kg, po QD for 40 days (reference value: 133+/-9 g); format: functional; method in brief: as §3
# Rattus norvegicus [31] = assay: Antihypertensive activity in SHR rat assessed as decrease in arterial blood pressure at 10 mg/kg, po administered as single dose; format: functional, Artery; method in brief: as §2
structure (smiles),measurement,setting,value
CCc1nc2c(C)cc(CC(C)C)nc2n1[C@H]1CCc2cc(-c3ccccc3-c3nnn[nH]3)ccc21,Cmax,[1],74 ng/mL
same,Ki,[2],0.69 nM
same,AUC,[3],1220 ng·h/mL
same,AUC,[4],1280 ng·h/mL
same,Activity,Rattus norvegicus [5],Active
same,Activity,Rattus norvegicus [6],150 g
same,Cmax,[7],283 ng/mL
same,Activity,Rattus norvegicus [8],51%
same,Activity,Rattus norvegicus [9],159 g
same,Activity,Rattus norvegicus [10],771 mg/dL
same,bioavailability,[11],80%
same,Cp(f)ss,Rattus norvegicus [12],2.6 nM
same,AUC,[13],28000 ng·h/mL
same,Activity,Rattus norvegicus [14],159 mg/dL
same,Activity,Rattus norvegicus [15],Active
same,Activity,Rattus norvegicus [16],27.5 µg/mL
same,Cmax,[17],3070 ng/mL
same,Activity,Rattus norvegicus [18],24.3 µg/mL
same,Vd,[19],2.9 L/kg
same,AUC,[20],4400 ng·h/mL
same,Activity,Rattus norvegicus [21],151 mg/dL
same,Activity,[22],inactive
same,half-life,[23],126 min
same,Activity,Rattus norvegicus [24],725 mg/dL
same,Activity,Rattus norvegicus [25],24.4 µg/mL
same,Activity,Rattus norvegicus [26],10.2 µg/mL
same,Cmax,[27],267 ng/mL
same,Activity,Rattus norvegicus [28],140 mg/dL
same,Activity,Rattus norvegicus [29],559 mg/dL
same,Activity,Rattus norvegicus [30],128 g
same,Activity,Rattus norvegicus [31],36 mmHg
